Screening data: PubChem BioAssay, Sanford-Burnham Center for Chemical Genomics
G6PDH counter: counter-screen for G6PDH assay hits: L. mesenteroides G6PDH inhibition. AID 1020. inhibition, % at 5 µM. Purified L. mesenteroides G6PDH, diaphorase/resazurin coupled fluorescence, 45 min. hit rate 0.12% among 200,000; in the data active = inhibition above about 50%
Diaphorase act: activates diaphorase or chemically reduces, flagging diaphorase assay artifacts. AID 1229. Diaphorase/resazurin coupled assay, resorufin fluorescence, 16 min; active compounds read high; 1 = vehicle wells, 0 = NADH-free wells. activation factor at 20 µM. hit rate 0.005% among 190,000;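 active = diaphorase activity raised at least twofold by the compound at 20 µM; inactive = activation factor below 2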
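Material: purified diaphorase enzyme from Clostridium kluyveri; Also added: 0.114 mM NADH and 0.1 mM resazurin, final amounts; Doses: single compound dose of 20 µM, 1% DMSO final; Times: 16 min enzyme reaction, ambient temperature; Detection: resorufin fluorescence, excitation 544 nm, emission 590 nm; Measure: increased resorufin signal from activators or reducing compounds.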
HKDC1 inhibitor: HKDC1 (human) hexokinase inhibition | Q2TB90 | hit rate 0.16% among 340,000 | recombinant HKDC1, G6PDH/diaphorase resazurin coupled fluorescence | inhibition, % at 20 µM;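 active = inhibition above about 35% when tested at 20 µM, limit read from the data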;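 also: plate controls were DMSO wells with enzyme for no effect and DMSO wells lacking enzyme for full effect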
Target sequence (Q2TB90 whole entry, looked up): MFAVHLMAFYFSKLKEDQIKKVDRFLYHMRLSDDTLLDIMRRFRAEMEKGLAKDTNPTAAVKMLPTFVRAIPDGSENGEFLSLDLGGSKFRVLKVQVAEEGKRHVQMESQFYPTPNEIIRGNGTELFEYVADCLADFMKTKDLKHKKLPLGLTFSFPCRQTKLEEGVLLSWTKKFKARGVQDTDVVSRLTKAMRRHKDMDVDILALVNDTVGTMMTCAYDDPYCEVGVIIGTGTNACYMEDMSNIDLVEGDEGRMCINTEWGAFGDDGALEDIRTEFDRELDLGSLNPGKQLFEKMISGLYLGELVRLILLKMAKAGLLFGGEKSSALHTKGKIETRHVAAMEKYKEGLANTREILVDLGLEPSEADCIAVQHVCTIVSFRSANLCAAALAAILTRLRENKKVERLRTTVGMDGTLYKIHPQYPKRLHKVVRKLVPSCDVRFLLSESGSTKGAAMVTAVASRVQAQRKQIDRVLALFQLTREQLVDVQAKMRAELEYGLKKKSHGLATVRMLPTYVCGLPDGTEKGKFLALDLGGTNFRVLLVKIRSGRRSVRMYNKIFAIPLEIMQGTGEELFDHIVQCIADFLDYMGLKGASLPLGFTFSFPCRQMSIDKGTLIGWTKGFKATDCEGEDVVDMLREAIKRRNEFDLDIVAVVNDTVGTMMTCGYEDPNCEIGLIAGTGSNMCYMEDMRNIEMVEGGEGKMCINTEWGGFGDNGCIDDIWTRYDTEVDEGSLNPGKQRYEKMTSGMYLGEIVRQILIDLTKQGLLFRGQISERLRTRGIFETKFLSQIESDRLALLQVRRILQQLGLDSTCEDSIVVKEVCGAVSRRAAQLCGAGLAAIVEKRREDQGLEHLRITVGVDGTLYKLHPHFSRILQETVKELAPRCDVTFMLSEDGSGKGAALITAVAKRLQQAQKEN
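Material – in-house recombinant HK5 (HKDC1) enzyme · Quantity – HKDC1 at 5 µg/mL · Buffer or medium – pH 8.0 Tris buffer with 10 mM MgCl2 · Reagent – glucose with 1 mM ATP · Dosing – single 20 µM dose · Times – reaction time 90 min, room temperature, protected from light · Technique – resorufin fluorescence at 613 nm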
Diaph inh CS: counter-screen for diaphorase-based assays: diaphorase inhibitors and chemical oxidizers; inhibition, % at 20 µM; diaphorase resazurin-to-resorufin fluorescence, NADH, 16 min; bacterial (C. kluyveri) enzyme, not human; hit rate 0.69% among 190,000;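 active = primary screen inhibition at 20 µM above a set limit, cut at about 50% in these data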;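 also: plate controls were DMSO with full reaction for no effect and wells lacking NADH for full effect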
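System: Bacterial diaphorase enzyme (C. kluyveri) | Incubation: 16-min room-temperature incubation before reading | Benchmarks: No-NADH positive control and DMSO neutral control | Measured by: Resorufin fluorescence 544/590 nm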
PfG6PD inh: PfG6PD (Plasmodium falciparum) enzyme inhibition; PfGluPho enzyme, NADPH resazurin-diaphorase fluorescence; inhibition, % at 20 µM; AID 504690; hit rate 0.78% among 350,000;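 active = inhibition reaching at least a set limit at 20 µM in the primary screen, cut at about 59% in these data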;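 also: 0% = DMSO wells with substrate and 100% = DMSO wells lacking glucose-6-phosphate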
HKDC1 act conf: HKDC1 (human) activation, single-dose confirmed; recombinant HKDC1, G6PDH/diaphorase resazurin fluorescence; active compounds read low; shares compounds with HKDC1 inhibitor; inhibition, % at 20 µM; hit rate 14% among 740;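 active = inhibition at or below a set negative limit, negative inhibition meaning the enzyme was activated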
* hit, by the source's call; . = no result given. A selection: hits, their analogues and other compounds. The true share with any hit is near 1.2%.

SMILES | G6PDH counter | Diaphorase act | HKDC1 inhibitor | Diaph inh CS | PfG6PD inh | HKDC1 act conf
COc1ccc(CCNS(=O)(=O)CCNC(=O)c2ccc3c(c2)OCO3)cc1 | . | . | 0 | . | -2 | .
O=C1C=CC(=O)c2c(O)c(CO)c(CO)c(O)c21 | . | . | 49* | . | 33 | 39
Oc1ccc(/C=N/NC(=S)Nc2cccnc2)c(O)c1 | -14 | 0.8 | -40 | 21 | -9 | 15
O=C(N/N=C/c1ccccc1OC(=O)c1ccc2c(c1)OCO2)c1ccccc1 | 0 | 0.8 | -48 | 18 | 14 | -18
COc1ccc(-c2cc3ccccc3[nH]2)cc1 | . | . | 39* | . | 16 | 31
CC1CC(C(=O)Nc2ccccc2)C(=O)O1 (stereo unspecified) | . | . | -2 | . | 3 | .
O=S(=O)(O)c1ccc(O)c2cc(Nc3ccccc3)ccc12 | . | . | 65* | . | 39 | 44
CCOC(=O)c1ccc(NC(=O)CSc2n[nH]c(-c3ccncc3)n2)cc1 | -24 | 0.5 | 40* | 51* | 23 | 50
CN(C)C(CNC(=O)c1sc2ccccc2c1Cl)c1ccco1 (stereo unspecified) | . | . | . | . | 6 | .
CSc1nsc(SCC(=O)Nc2ccc(C(N)=O)cc2)n1 | . | . | -5 | . | -15 | .
O=c1[nH]c2ccccc2c2nc3ccccn3c12 | -2 | 0.9 | 7 | 13 | -7 | .
COc1ccc2c(c1)C(=NNC(=O)c1ccccn1)c1cc(OC)ccc1-2 | -14 | 1 | 42* | 5 | 17 | -13
O=C(N/N=C1/C(=O)c2cccc3cccc1c23)c1ccc(Cl)cc1 | 4 | 0.3 | 43* | 68* | 26 | -2
O=C1NN(c2ccc(F)c(Cl)c2)C(=O)/C1=C\c1cccc(OC(=O)c2cccs2)c1 | 0 | 0.8 | 44* | 16 | 0 | 27
Clc1ccc(Cl)c(-c2nn3c(Cn4cnc5ccccc54)nnc3s2)c1 | . | . | -15 | . | 3 | .
COCCN(CC(=O)Nc1cccc(C)c1C)C(=O)CN1C(=O)NC2(CCCCC2)C1=O | . | . | -6 | . | 2 | .
O=S(=O)(NC1c2cccc3cccc(c23)C1N1CCN(CCO)CC1)c1ccccc1 (stereo unspecified) | 0 | 0.8 | -66 | 24 | -61 | -118*
COc1cc(CN2CCN(Cc3ccc([N+](=O)[O-])cc3)CC2)c([N+](=O)[O-])cc1OC | 12 | 0.7 | -7 | 30 | 26 | .
CCOC(=O)c1c(C)[nH]c(C2=NNC(=Nc3ccc(OCC)cc3)SC2)c1C | 8 | 0.8 | -137 | 15 | 20 | -122*
CC(=O)Oc1cccc2c1C(=O)C1CC=CC(OC(C)=O)C1C2=O (stereo unspecified) | . | . | -45 | . | -373 | -66*
C/C(=N\NC(=O)c1cc(-c2cccnc2)nc2ccccc12)c1ccc(O)cc1O | -8 | 0.8 | -40 | 20 | -29 | -3
O=c1cc(-c2cccc(Br)c2)nc(-c2ccccc2F)o1 | 5 | 0.9 | 31 | 7 | 0 | 12
C[C@]12c3[nH]c4ccc(Cl)cc4c3CCN1C(=O)[C@@H](CC(=O)NCc1cccc(C(F)(F)F)c1)C[C@@H]2C(=O)N1CCOCC1 | . | . | 27 | . | 31 | -30
COc1cccc(C(=O)Nc2nnc(Cc3ccc(OC)c(OC)c3)s2)c1 | . | . | -6 | . | 13 | .
O=C1OC(c2ccccc2)=N/C1=C/c1cccc(OC(=O)c2cccs2)c1 | . | . | 39* | . | -17 | -9
SMILES | G6PDH counter | Diaphorase act | HKDC1 inhibitor | Diaph inh CS | PfG6PD inh | HKDC1 act conf
Cc1ccc(-n2c3nc(=O)[nH]c(=O)c-3cc3cc([N+](=O)[O-])ccc32)cc1 | -4 | 0.3 | 49* | 74* | 38 | 56
Cc1cccn2c(=O)c3cc(C(N)=S)c(=N)n(CCCN4CCOCC4)c3nc12 | 2 | 0.8 | -54 | 18 | 45 | -13
Cc1nc2ccccc2c(=O)n1/N=C/c1ccccc1OC(F)F | . | . | 2 | . | 9 | .
Cc1ccc(CNc2ccc3c(c2)OCO3)cc1 | 24 | 0.7 | 6 | 31 | 40 | .
CC(=O)C1=C(c2ccccc2)N(C(C)=O)n2c(C)nnc2S1 | 6 | 0.9 | -315 | 12 | -3 | -125*
CSc1nc(N(C)CCO)c2sc3nc(-c4ccco4)c4c(c3c2n1)CCC4 | 6 | 0.8 | 47* | 20 | 11 | -18
Cc1cc(C2=NNC(=Nc3ccc(S(=O)(=O)N4CCOCC4)cc3)SC2)c(C)n1C | . | . | -73 | . | 54 | -47*
N#CC(C#N)=C1SC(=Nc2ccccc2)C(=Nc2ccccc2)N1c1ccccc1 | . | . | -86 | . | 29 | -32
CCOC(=O)c1ccc(N=C2C(=S)N(c3ccc(C(=O)OCC)cc3)C(=N)N2/N=C/c2ccccc2)cc1 | 2 | 1 | -136 | -1 | 29 | -34
COc1cccc(CSc2nc3ccccc3[nH]2)c1 | -20 | 0.8 | 4 | 16 | 19 | .
O=C(O)c1cccc2cccc(-c3c4ccc(=O)c(O)c-4oc4c(O)c(O)ccc34)c12 | . | . | 70* | . | 51 | 36
CCc1c(C)c(C#N)c2nc3ccccc3n2c1NC | . | . | -66 | . | -58 | -43*
C=C(C)COc1ccc(-c2ncnc(C(F)(F)F)c2-c2ccccc2)c(O)c1 | . | . | 2 | . | 26 | .
O=C(C1=C(O)C(=O)N(c2nc3ccc(Cl)cc3s2)C1c1ccco1)c1ccco1 (stereo unspecified) | . | . | 36* | . | 12 | -23
O=[N+]([O-])c1cc(-c2ncccn2)c([N+](=O)[O-])s1 | 3 | 0.5 | 10 | 51* | 123* | .
COCCNC(=S)Nc1ccccc1Cc1ccccc1 | 14 | 1 | -8 | -1 | 2 | .
COc1ccccc1CC(=O)N1CCN(S(=O)(=O)c2ccccc2F)CC1 | . | . | -7 | . | 4 | .
CCOC(=O)c1cnc2ccc(OCC)cc2c1NCc1cccnc1 | 6 | 0.7 | 6 | 29 | 24 | .
O=C(CCc1ccc(S(=O)(=O)N2CCOCC2)cc1)OCC(=O)c1ccccc1 | . | . | -6 | . | 2 | .
